Experimental data: publication PMC2871304 (Biochemistry, 2010)

Tests used:
protease XIV = experiment: Enzymatic degradation of Aβ fibrils by protease XIV; assay type: in vitro ADME; details: protease XIV 100 μg/mL, 24 h, 0.1 M phosphate buffer pH 7.4, 37°C; MALDI-TOF
How it was run: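 Fibrils from 100 μM Aβ(1-42) were aged 2 days at 37°C, then digested with the enzyme. Products (about 1 μg/mL peptide) were mixed with saturated sinapic acid in ACN/0.1% TFA (1:2) and run by MALDI-TOF over 20–5000 Da. Enzyme alone served as control. Cleavage patterns were inferred from substrate specificity (C-terminal to aromatic and basic residues) and fragment masses.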

neprilysin (NEP) = neprilysin (NEP) (Homo sapiens, UniProt P08473); experiment: Enzymatic degradation of Aβ fibrils by neprilysin; assay type: in vitro ADME; details: NEP 50 μg/mL, 48 h, 0.1 M phosphate buffer pH 7.4, 37°C; AFM
How it was run: (§1)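 Fibrils were made from Aβ(1-42): 5 mM in DMSO, sonicated 10 min at 37°C, diluted to 100 μM in 10 mM HCl, sonicated 30 min, filtered through 10,000 MWCO, then held 2 days at 37°C. After enzyme treatment, fibrils on gold-coated substrates were imaged by tapping-mode AFM in air with a 3 N/m silicon cantilever. Tip-convolution calibration gave true dimensions.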

[1] = target: insulin degrading enzyme (IDE) (Homo sapiens, UniProt P14735); experiment: Enzymatic degradation of Aβ fibrils by insulin degrading enzyme; assay type: in vitro ADME; details: IDE 50 μg/mL, 48 h, 0.1 M phosphate buffer pH 7.4, 37°C; AFM
How it was run: as §1

[2] = Circular dichroism, secondary structure content; assay type: physicochemical; details: CD at 37°C, filtered (10K MWCO) samples
How it was run: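 Microfibrils were measured by CD at 37°C before and after enzymatic degradation (24 or 48 h). Spectra were taken at 12 nm·sec−1 and 1 nm resolution, with 4 scans averaged. Enzyme-only solutions were subtracted. Data were expressed as molar residue ellipticity using 42 residues and 0.3 mM peptide. Secondary-structure content was estimated by a published method.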

[3] = MFTIR, secondary structure of microfibrils in air; assay type: physicochemical; details: amide I region deconvoluted
How it was run: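 Aβ(1-42) fibrils, formed by incubating 100 μM peptide in dilute HCl for 2 days at 37°C, were deposited on gold-coated substrates. Infrared microscopy was done in reflection mode at 4 cm−1 resolution with a liquid-nitrogen-cooled MCT detector.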

Sequence of neprilysin (NEP) (P08473 whole entry, species assumed): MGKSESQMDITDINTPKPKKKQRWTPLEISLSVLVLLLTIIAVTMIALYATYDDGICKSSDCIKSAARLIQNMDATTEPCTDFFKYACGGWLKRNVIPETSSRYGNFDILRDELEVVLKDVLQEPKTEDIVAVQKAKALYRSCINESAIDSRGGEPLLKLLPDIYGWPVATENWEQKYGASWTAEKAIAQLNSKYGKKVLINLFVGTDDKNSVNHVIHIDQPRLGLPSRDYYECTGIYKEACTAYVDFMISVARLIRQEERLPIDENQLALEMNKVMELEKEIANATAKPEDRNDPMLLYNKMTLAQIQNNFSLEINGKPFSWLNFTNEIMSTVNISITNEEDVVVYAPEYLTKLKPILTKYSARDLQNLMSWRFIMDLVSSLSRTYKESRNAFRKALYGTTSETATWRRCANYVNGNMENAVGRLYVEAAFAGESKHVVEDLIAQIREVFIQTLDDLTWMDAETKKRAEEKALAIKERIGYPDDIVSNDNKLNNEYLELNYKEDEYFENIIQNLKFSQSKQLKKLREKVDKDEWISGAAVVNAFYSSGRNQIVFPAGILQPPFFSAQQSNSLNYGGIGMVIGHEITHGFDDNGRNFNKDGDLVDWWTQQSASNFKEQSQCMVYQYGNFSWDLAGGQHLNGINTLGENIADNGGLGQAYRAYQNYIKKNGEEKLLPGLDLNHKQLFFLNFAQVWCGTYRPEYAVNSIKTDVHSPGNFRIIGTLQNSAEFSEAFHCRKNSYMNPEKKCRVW

Aβ microfibrils: Fibrils of purchased Aβ(1-42) peptide, incubated in DMSO/10 mM HCl at 37°C for 2 days
full-length Aβ(1-42) after degradation by protease XIV (protease XIV): no full-length Aβ(1-42) peptides
degradation on exposure to NEP (neprilysin (NEP)): almost no significant degradation
degradation on exposure to IDE [1]: almost no significant degradation
beta-strand structures, filtered samples [2]: 18±3%
alpha-helix and random coil content [3]: 12±2%
beta-sheet content [3]: 71±8%
turns content [3]: 17±5%
